Measured values from ChEMBL document CHEMBL1141595, “1-(2-Phenoxyphenyl)methanamines: SAR for dual serotonin/noradrenaline reuptake inhibition, metabolic stability and hERG affinity” (Bioorg Med Chem Lett, 2008).

Experiments:
[1] = target: Sodium-dependent serotonin transporter (Homo sapiens, UniProt P31645); assay: Inhibition of [3H]5HT uptake at human 5HT transporter expressed in HEK293 cells; assay type: cell-based
In short: (§1)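 HEK293 cells each expressing one human amine transporter, 7500 cells/well, preincubated 5 min at 25 °C with compound or DMSO vehicle. Uptake was started with tritiated substrate: 5-HT 50 nM (5 min), NA 200 nM (15 min), DA 200 nM (5 min), shaken at 25 °C. Stopped by ice-cold wash and filtration, then scintillation counting.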

[2] = target: Sodium-dependent noradrenaline transporter (Homo sapiens, UniProt P23975); assay: Inhibition of [3H]NA uptake at human NA transporter expressed in HEK293 cells; assay type: cell-based; in short: as §1
Sequence of Sodium-dependent noradrenaline transporter (P23975 whole entry): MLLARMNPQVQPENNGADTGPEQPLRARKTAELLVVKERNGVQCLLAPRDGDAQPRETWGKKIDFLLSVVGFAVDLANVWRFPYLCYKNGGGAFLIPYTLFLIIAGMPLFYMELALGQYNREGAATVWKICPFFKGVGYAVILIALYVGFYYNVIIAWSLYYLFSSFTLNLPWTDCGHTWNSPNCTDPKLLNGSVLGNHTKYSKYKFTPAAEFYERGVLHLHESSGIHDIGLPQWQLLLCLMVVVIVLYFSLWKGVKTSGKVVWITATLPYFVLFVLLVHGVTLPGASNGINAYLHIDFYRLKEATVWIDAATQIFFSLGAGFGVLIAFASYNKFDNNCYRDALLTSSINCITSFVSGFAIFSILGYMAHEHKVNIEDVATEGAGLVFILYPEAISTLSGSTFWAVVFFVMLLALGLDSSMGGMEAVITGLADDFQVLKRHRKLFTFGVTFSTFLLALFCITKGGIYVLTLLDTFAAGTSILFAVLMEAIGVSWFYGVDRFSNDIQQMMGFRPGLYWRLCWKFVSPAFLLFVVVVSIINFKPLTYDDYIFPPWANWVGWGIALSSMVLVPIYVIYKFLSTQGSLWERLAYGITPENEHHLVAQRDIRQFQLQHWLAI

[3] = target: Sodium-dependent dopamine transporter (Homo sapiens, UniProt Q01959); assay: Inhibition of [3H]dopamine uptake at human dopamine transporter expressed in HEK293 cells; assay type: cell-based; in short: as §1
Sequence of Sodium-dependent dopamine transporter (Q01959 whole entry): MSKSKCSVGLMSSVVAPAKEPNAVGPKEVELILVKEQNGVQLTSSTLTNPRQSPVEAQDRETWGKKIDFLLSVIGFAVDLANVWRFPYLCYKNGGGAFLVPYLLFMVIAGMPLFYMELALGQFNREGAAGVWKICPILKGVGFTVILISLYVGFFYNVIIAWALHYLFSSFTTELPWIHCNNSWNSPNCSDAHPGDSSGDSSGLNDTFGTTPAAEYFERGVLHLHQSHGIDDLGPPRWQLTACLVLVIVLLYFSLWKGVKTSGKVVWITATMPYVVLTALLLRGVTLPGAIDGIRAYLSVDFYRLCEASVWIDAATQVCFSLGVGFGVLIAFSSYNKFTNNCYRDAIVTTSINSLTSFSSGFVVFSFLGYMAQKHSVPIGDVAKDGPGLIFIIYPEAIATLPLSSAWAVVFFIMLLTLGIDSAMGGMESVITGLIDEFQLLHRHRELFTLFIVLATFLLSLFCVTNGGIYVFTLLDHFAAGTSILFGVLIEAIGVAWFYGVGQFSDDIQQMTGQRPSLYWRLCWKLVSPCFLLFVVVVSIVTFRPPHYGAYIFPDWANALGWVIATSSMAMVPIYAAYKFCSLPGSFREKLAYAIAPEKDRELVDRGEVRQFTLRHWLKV

[4] = Metabolic stability assessed as intrinsic clearance in human liver microsomes; assay type: ADME, Microsome
[5] = target: Voltage-gated inwardly rectifying potassium channel KCNH2 (Homo sapiens, UniProt Q12809); assay: Binding affinity to human ERG
Sequence of Voltage-gated inwardly rectifying potassium channel KCNH2 (Q12809 whole entry): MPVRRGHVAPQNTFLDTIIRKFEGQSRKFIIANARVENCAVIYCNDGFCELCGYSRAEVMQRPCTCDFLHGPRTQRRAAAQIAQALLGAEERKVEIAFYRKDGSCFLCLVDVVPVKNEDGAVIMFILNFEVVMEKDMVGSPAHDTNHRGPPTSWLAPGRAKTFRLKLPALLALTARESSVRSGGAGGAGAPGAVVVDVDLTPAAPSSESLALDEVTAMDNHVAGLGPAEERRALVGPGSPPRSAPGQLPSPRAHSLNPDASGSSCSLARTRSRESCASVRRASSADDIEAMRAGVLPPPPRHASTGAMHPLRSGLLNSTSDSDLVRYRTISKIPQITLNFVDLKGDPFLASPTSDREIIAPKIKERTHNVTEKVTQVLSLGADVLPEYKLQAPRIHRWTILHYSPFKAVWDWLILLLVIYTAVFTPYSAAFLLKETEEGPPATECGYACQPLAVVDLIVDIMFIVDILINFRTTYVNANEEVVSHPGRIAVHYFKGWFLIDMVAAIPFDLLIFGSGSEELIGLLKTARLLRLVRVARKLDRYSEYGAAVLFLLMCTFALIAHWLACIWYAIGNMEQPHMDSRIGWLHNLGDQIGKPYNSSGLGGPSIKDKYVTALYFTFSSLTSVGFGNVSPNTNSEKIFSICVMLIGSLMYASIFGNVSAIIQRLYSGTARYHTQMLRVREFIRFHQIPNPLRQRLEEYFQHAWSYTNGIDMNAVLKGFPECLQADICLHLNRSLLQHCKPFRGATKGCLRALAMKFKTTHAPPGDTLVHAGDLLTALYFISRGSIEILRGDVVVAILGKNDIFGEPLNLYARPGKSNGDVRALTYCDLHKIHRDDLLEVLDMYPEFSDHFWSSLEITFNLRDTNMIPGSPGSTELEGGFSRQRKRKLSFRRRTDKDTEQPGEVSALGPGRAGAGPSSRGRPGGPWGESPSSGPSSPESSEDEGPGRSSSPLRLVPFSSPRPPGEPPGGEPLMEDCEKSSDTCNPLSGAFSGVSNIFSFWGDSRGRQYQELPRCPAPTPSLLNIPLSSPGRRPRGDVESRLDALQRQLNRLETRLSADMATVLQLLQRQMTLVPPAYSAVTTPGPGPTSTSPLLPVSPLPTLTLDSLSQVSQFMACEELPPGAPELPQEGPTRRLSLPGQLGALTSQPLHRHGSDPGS

[6] = Membrane permeability by PAMPA assay; assay type: ADME

Sequence of Sodium-dependent serotonin transporter (P31645 whole entry): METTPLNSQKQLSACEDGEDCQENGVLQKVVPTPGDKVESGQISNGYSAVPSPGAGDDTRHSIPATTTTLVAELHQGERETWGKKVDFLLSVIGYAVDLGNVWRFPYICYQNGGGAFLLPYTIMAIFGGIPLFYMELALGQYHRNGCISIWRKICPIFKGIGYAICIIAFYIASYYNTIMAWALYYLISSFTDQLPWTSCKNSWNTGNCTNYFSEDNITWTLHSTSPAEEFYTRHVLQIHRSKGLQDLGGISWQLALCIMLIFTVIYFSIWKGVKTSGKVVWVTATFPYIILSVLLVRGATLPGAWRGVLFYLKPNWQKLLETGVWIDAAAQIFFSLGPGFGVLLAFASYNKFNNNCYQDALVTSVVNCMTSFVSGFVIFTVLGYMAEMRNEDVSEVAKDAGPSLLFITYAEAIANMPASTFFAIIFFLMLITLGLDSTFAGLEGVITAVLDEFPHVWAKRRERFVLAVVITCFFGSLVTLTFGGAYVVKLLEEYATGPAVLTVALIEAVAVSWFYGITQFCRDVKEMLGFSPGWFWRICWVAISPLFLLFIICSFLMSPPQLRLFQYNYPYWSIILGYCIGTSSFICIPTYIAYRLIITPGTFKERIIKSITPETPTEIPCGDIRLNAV

SMILES | IC50 [1] | IC50 [2] | IC50 [3] | microsomal CLint [4] | Ki [5] | Papp [6]
COc1cc(Cl)ccc1Oc1ccccc1CN(C)C | 0.006 µM | 0.014 µM | 3.78 µM | 45 µL/min/mg | > 7.5 µM | 
CNCc1cc(NS(C)(=O)=O)ccc1Oc1ccc(Cl)cc1C | 0.016 µM | 0.025 µM | 0.32 µM | 8 µL/min/mg | 7.25 µM | 2.2 ×10⁻⁶ cm/s
CNCc1cc(C#N)ccc1Oc1ccc(Cl)cc1OC | 0.005 µM | > 0.4 µM | > 40 µM |  |  | 
CNCc1cc(C(N)=O)ccc1Oc1ccc(Cl)cc1OC | 0.012 µM | 0.062 µM | 21 µM | 8 µL/min/mg | > 7.5 µM | 11 ×10⁻⁶ cm/s
CNCc1ccccc1Oc1ccc(F)cc1Cl |  | 0.3 µM | 6.51 µM |  |  | 
CNCc1ccccc1Oc1ccc(Cl)cc1F | 0.073 µM | 0.429 µM |  | 22 µL/min/mg | 5.93 µM | 
CN(C)Cc1ccccc1Oc1cccc(Cl)c1 | 0.238 µM | 0.082 µM | 0.194 µM |  |  | 
CNCc1ccccc1Oc1ccc(Cl)cc1OC | 0.013 µM | 0.078 µM | 19.6 µM | 9 µL/min/mg | 4.38 µM | 
CNCc1cc(C(N)=O)ccc1Oc1ccc(Cl)cc1Cl | 0.037 µM | 0.084 µM | 1.21 µM | 8 µL/min/mg |  | 10 ×10⁻⁶ cm/s
CN(C)Cc1ccccc1Oc1ccccc1 | 0.66 µM | 0.07 µM |  |  |  | 
CNCc1cc(C#N)ccc1Oc1ccc(Cl)cc1Cl | 0.028 µM | > 0.4 µM | 3.01 µM |  | 2.21 µM | 
CN(C)Cc1ccccc1Oc1ccc(Cl)cc1 | 0.018 µM | 0.256 µM | 0.124 µM |  |  | 
Cc1cccc(CN(C2CCOCC2)[C@H]2CCNC2)c1C |  |  |  | < 7 µL/min/mg |  | 
CNCc1cc(C(=O)N(C)C)ccc1Oc1ccc(Cl)cc1OC | 0.008 µM | 0.032 µM | > 40 µM | 15 µL/min/mg |  | 15 ×10⁻⁶ cm/s
CNCc1cc(C(N)=O)ccc1Oc1ccc(Cl)cc1C | 0.007 µM | 0.046 µM | 2.82 µM | 8 µL/min/mg |  | 
CNCc1cc(C(=O)N(C)C)ccc1Oc1ccc(Cl)cc1Cl | 0.011 µM | 0.033 µM | 0.275 µM | 13 µL/min/mg |  | 14 ×10⁻⁶ cm/s
CNCc1ccccc1Oc1ccc(OC)cc1Cl | 0.022 µM | 0.157 µM | 5.95 µM |  |  | 
CNCc1ccccc1Oc1ccc(Cl)cc1Cl | 0.056 µM | 0.042 µM | 0.506 µM |  |  | 
CNCc1cc(C(=O)NC)ccc1Oc1ccc(Cl)cc1Cl | 0.013 µM | 0.038 µM | 0.8 µM | 9 µL/min/mg | 1.76 µM | 
CNCc1cc(C(=O)NC)ccc1Oc1ccc(Cl)cc1OC | 0.013 µM | 0.078 µM | 15.7 µM | 8 µL/min/mg | > 7.5 µM | 14 ×10⁻⁶ cm/s
CN(C)Cc1ccccc1Oc1ccc(Cl)cc1Cl | 0.004 µM | 0.011 µM | 0.195 µM | 223 µL/min/mg |  | 
CN(C)Cc1ccccc1Oc1ccc(F)cc1Cl | 0.032 µM | 0.046 µM | 2.13 µM | 219 µL/min/mg |  | 
CNCc1cc(C(=O)NC)ccc1Oc1ccc(Cl)cc1C | 0.014 µM | 0.026 µM | 0.387 µM | 9 µL/min/mg |  | 
CNCc1ccccc1Oc1ccc(Cl)cc1C | 0.018 µM | 0.022 µM | 0.421 µM | 20 µL/min/mg |  | 
CNCc1cc(N2CCCS2(=O)=O)ccc1Oc1ccc(Cl)cc1C | 0.01 µM | 0.011 µM | 0.047 µM | 11 µL/min/mg | 1.59 µM | 2.7 ×10⁻⁶ cm/s
CN(C)Cc1ccccc1Oc1ccc(Cl)cc1F | 0.006 µM | 0.021 µM | 0.421 µM |  |  | 
CNCc1cc(C(=O)N(C)C)ccc1Oc1ccc(Cl)cc1C | 0.017 µM | 0.017 µM | 0.172 µM | 9 µL/min/mg | 3.75 µM | 19 ×10⁻⁶ cm/s
CN(C)Cc1ccccc1Oc1ccccc1Cl | 0.282 µM | 0.015 µM | 2.73 µM | 186 µL/min/mg |  | 
CNCc1cc(N2CCCS2(=O)=O)ccc1Oc1ccc(Cl)cc1Cl | 0.012 µM | 0.017 µM | 0.138 µM | 12 µL/min/mg |  | 
